# SENP8 block-1: SENP8 protease inhibition. Q96LD8. purified SENP8, Z-RLRGG-aminoluciferin cleavage, luminescence. inhibition, % at 10 µM. 330,000 compounds, 1.2% hits. AID 2540; in the data active = inhibition above about 50%
# Target sequence (Q96LD8 whole entry, looked up): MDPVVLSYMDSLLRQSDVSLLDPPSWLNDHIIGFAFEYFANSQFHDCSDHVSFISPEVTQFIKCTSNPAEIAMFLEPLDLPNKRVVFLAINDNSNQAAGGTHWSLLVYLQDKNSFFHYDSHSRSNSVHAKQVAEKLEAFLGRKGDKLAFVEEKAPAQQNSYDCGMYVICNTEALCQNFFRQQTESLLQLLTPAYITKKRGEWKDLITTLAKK
# SENP7 block: blocks the human protease SENP7; recombinant SENP7, Z-RLRGG-aminoluciferin luminescence, 40 min; inhibition, % at 5 µM; 330,000 compounds, 1.5% hits; AID 434973;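 active = inhibition above about 50% at the single test dose, limit read from the data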;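 also: plate controls were DMSO with enzyme for no effect and no enzyme buffer wells for full effect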
# SENP1 FRET inh: inhibitors of human SENP1 SUMO protease catalytic domain; inhibition, % at 10 µM; recombinant SENP1 catalytic domain, CyPet-SUMO1-YPet FRET cleavage; 360,000 compounds, 0.21% hits; Q9P0U3;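 active = inhibition at least 30% at 10 µM, raw YFP signal under a set limit, fluorescence ratio 0.5 to 1.5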;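 also: 0% = enzyme with DMSO and 100% = no enzyme wells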
#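 Controls: no-enzyme wells low, DMSO-plus-enzyme wells high control. Test system: human recombinant His6-tagged SENP1 catalytic domain enzyme. Reagent: SFCypet-SUMO1-SFYpet FRET protein substrate, 25 nM final. Doses: one dose per compound, 10 µM, 0.5% DMSO. Detection: FRET, CFP and YFP emission. Timing: 50 min reaction at room temperature.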
# Platelet DG rel: platelet dense granule release activity. 300,000 compounds, 0.22% hits. inhibition, %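 (compounds screened at 7.5 µM in platelet-rich plasma)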. human platelet-rich plasma, SFLLRN dense granule ATP release, luminescence. AID 1663;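 active = mean replicate score, as percent of positive control, at or above 50; inconclusive = mean below 50 but at least one replicate at or above 50; inactive = mean and every replicate below 50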
# SENP8 block-2: blocks human SENP8 cleavage of Nedd8 substrate | Q96LD8 | recombinant SENP8, Nedd8 substrate fluorescence | inhibition, % at 20 µM | 360,000 compounds, 0.64% hits; in the data active = inhibition mostly above about 40%, no sharp cut-off; inactive = mostly below about 27%
# SENP6 inh: blocks the human protease SENP6 | Q9GZR1 | Recombinant SENP6 catalytic domain, aminoluciferin luminescence | inhibition, % at 10 µM | 330,000 compounds, 1.8% hits;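 active = inhibition above about 50% at the single tested dose, limit read from the data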;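 also: plate controls were DMSO wells with enzyme for no effect and DMSO wells lacking enzyme for full effect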
# SENP8 conf: confirmation of human SENP8 protease inhibitors; inhibition, % at 12.5 µM; 6,200 compounds, 40% hits; shares compounds with SENP7 block; Recombinant SENP8, Z-RLRGG-aminoluciferin luminescence, 60 min;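 active = mean inhibition across replicates above about 50%, limit read from the data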
# SENP6 confirm: human SENP6 inhibition, confirmed; shares compounds with SENP7 block; recombinant SENP6, Z-RLRGG-aminoluciferin luminescence; inhibition, % at 12.5 µM; 6,200 compounds, 58% hits; AID 488915
# SENP7 conf: confirmation of human SENP7 protease inhibitors. AID 488917. 6,200 compounds, 69% hits. inhibition, % at 12.5 µM. shares compounds with SENP7 block. recombinant SENP7, Z-RLRGG-aminoluciferin luminescence, 40 min
# Casp3 SENP sel: selectivity test for SENP inhibitors: human caspase-3 inhibition; AID 488918; purified caspase-3, Z-DEVD-aminoluciferin luminescence, 60 min; shares compounds with SENP7 block; 6,200 compounds, 60% hits; inhibition, % at 12.5 µM;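 active = mean inhibition above about 50%, limit read from the data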;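 also: plate controls were enzyme with DMSO for no effect and wells without caspase-3 for full effect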
# Target sequence (P42574 28-227 limits assumed): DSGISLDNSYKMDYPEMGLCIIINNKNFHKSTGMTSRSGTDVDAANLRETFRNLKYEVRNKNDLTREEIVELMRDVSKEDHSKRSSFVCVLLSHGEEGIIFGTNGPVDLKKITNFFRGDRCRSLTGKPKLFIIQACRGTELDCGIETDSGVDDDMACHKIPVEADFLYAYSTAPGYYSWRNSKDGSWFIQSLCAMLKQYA
# SENP luc ctr: luminescence interference (SENP counter-screen); shares compounds with SENP7 block; Pre-incubated SENP8/Z-RLRGG-aminoluciferin, luciferase luminescence interference; inhibition, % at 12.5 µM; 6,200 compounds, 39% hits;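 active = mean inhibition above about 50% when retested at one dose, limit read from the data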;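 also: plate controls were DMSO wells with completed reaction for no effect and substrate without enzyme for full effect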
# Active calls of the source: *; ? = inconclusive; . = not tested or not shown. Hits are enriched below; roughly 2.6% of the tested compounds scored in any of these assays.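 The calls were made as follows, unless noted: active = mean inhibition above about 50% in the one-dose retest (limit read from the data); inactive = the rest.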
SMILES,SENP8 block-1,SENP7 block,SENP1 FRET inh,Platelet DG rel,SENP8 block-2,SENP6 inh,SENP8 conf,SENP6 confirm,SENP7 conf,Casp3 SENP sel,SENP luc ctr
O=C(c1cc2ccccc2s1)N1CCOCC1,4,0,2,-8,26,-1,.,.,.,.,.
c1ccc(-c2noc(-c3ccncc3)n2)nc1,79*,4,-2,26,6,81*,81*,82*,96*,96*,83*
O=S(=O)(Cc1cc(NCc2ccccc2)nc(-c2ccncc2)n1)c1ccccc1,-11,-3,-1,-4,-88,-7,.,.,.,.,.
COc1ccc2nc(NC(=O)c3ccco3)sc2c1,87*,93*,1,.,-204,88*,93*,93*,101*,94*,79*
O=C(Nc1cccc(C(=O)Nc2ccc(Cl)cn2)c1)c1ccccc1,-4,9,1,-1,8,8,.,.,.,.,.
O=C1N/C(=C\c2nc3ccccc3s2)c2ccccc21,84*,98*,.,1,.,92*,33,42,34,37,6
CCOC(=O)Cc1csc(NC(=O)c2ccoc2C)n1,74*,89*,-4,-10,-6,88*,84*,84*,94*,93*,83*
COCCn1c(C)cc(/C=C2/SC(=O)N(C(C)C(=O)OC)C2=O)c1C (centres undefined),-4,-2,-53,-1,-78,-7,.,.,.,.,.
O=C(Nc1ccc(Cl)cn1)c1cc2ccccc2o1,59*,79*,3,-13,8,74*,9,64*,82*,70*,28
O=C1CC(/C=C/c2ccc(Cl)cc2)=Nc2ccccc2N1,16,-1,-14,4,5,23,.,.,.,.,.
COc1cc(/C=C2\SC(=S)N(NC(C)=O)C2=O)ccc1OC(=O)c1ccco1,21,-13,20,.,22,14,.,.,.,.,.
COC(=O)c1cc(S(=O)(=O)NCC2CCN(CCc3ccc(OC)cc3)CC2)c[nH]1,-5,1,1,6,14,4,.,.,.,.,.
O=c1oc(-c2ccccc2)nc2sc3c(c12)CCC3,20,88*,-102,-9,-72,91*,51*,50,40,64*,29
O=C(NNc1ccc([N+](=O)[O-])cc1[N+](=O)[O-])C1C2CCCCC21 (centres undefined),-1,4,3,-2,12,-13,.,.,.,.,.
Nc1c(N=Nc2ccccc2F)c(=O)[nH]n1-c1ccccc1,55*,77*,-2,-3,33,80*,17,36,53*,24,14
Cc1c(N2C(=O)/C(=C\c3ccccc3O)SC2=S)c(=O)n(-c2ccccc2)n1C,0,3,4,10,18,15,.,.,.,.,.
O=C(COC(=O)c1cccnc1Cl)c1ccc(Cl)s1,42,76*,3,.,11,56*,67*,63*,88*,80*,76*
COC(=O)c1sccc1-c1ccc(C(=O)Nc2cccnc2)o1,21,52*,3,-4,-96,48,45,40,76*,59*,4
Clc1ccc(-n2ncc3c(N4CCCCCC4)ncnc32)cc1,86*,91*,-16,9,6,94*,47,53*,72*,57*,1
CN(C(=S)NC1CCCCC1)C1(c2ccccc2Cl)CCCCC1=O (centres undefined),2,-2,1,2,8,-15,.,.,.,.,.
CC1CCC(NC(=O)CN(C)CC(=O)Nc2ccc(F)cc2)CC1 (centres undefined),4,4,1,.,13,-4,.,.,.,.,.
